Source: PubChem BioAssay (The Scripps Research Institute Molecular Screening Center)
The sample as a whole holds a higher share of hits than the screen did.
RORa inhibitor: inhibitors of orphan receptor RORA, primary screen, cell-based, luminescence | inhibition, % at 10 µM | actives 0.43% (n = 65,000) | CHO-K1 Gal4-RORA LBD luciferase reporter | Nuclear receptor ROR-alpha (Homo sapiens), P35398 | AID 561, 2006;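 active = inhibition above the mean of all tested compounds plus 3 SD, cut at about 52% in these data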;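 note: 0% = RORA-transfected cells with DMSO and 100% = mock-transfected cells lacking RORA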
Target sequence (P35398 whole entry, looked up, the tested form may be a part): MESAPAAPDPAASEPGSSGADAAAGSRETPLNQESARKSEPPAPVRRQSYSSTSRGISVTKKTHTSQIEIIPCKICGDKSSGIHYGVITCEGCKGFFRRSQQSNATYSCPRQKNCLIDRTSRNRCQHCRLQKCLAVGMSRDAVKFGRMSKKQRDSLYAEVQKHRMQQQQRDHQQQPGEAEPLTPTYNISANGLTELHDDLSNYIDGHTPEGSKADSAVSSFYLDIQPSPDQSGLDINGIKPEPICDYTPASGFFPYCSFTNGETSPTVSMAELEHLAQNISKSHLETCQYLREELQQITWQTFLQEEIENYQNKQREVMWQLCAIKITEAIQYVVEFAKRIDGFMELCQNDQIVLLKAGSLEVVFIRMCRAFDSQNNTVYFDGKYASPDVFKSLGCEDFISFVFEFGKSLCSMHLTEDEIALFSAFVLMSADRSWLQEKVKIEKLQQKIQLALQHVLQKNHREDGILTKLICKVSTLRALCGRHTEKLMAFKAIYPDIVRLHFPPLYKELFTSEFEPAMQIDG
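Test system: CHO-K1 cells with Gal4-hRORA LBD fusion and pG5-luc reporter / Compound: single concentration per compound, 10 µM final / Schedule: 20 h compound treatment, 37 °C / Signal: luminescence from basal luciferase reporter expression / Read-out: % inhibition / Control set: mock-transfected cells as 100%, +RORA DMSO cells as 0% / Replicates: tested once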
* marks the source's active call; other numbers are inactive results.

SMILES	RORa inhibitor
O=C(CSc1nc2sc3c(c2c(=O)[nH]1)CCCC3)NCCO	10
Cn1ccnc1-c1nc2ccccc2[nH]c1=O	6
CCCC(=O)Nc1nc2ccc(OC)cc2s1	-56
CC(C)c1ccc(C(=O)CSc2ncn[nH]2)cc1	-53
CCCc1ccc(OCc2ccc(C(=O)N3CCN(c4ccccn4)CC3)o2)c(OC)c1	-50
Cc1cccc(-n2ncc3c(NCc4ccccc4)ncnc32)c1	-78
CC1(C)NC(=O)N(CC(O)COc2ccc(N3C(=O)c4ccccc4C3=O)cc2)C1=O (centres undefined)	-17
CC(=O)c1cccc(-n2nnnc2SCC(=O)Nc2ccccc2N2CCCCC2)c1	-14
N#C/C(=C/c1ccc(N2CCCCCC2)o1)c1ccc(F)cc1	62*
COCCN(CCOC)c1ncnc2c1cnn2-c1ccc(Cl)cc1	-55
O=C(CN1C(=O)c2ccccc2S1(=O)=O)NCCC1=CCCCC1	15
Nc1cccc(-c2nc3ccc(N)cc3s2)c1	57*
O=C1c2ccccc2C(=O)C1c1ccc2ccccc2n1	70*
CCc1ccc(OCc2nc(-c3ccccn3)no2)c(Br)c1	10
COc1cccc(C2C(C(=O)Nc3ccc(C)cc3C)=C(C)Nc3ncnn32)c1OC (centres undefined)	14
CCc1ccc(-c2nc(CSCC(=O)NCCCN3CCCC3=O)c(C)o2)cc1	74*
O=C(NCC1CCCO1)C1CC(=O)N(C2CCCCCC2)C1 (centres undefined)	-12
CCOc1ncccc1C(=O)OCC(=O)Nc1cc(C(=O)OC)ccc1C(=O)OC	-26
O=C(CSc1nnc(-c2cccnc2)o1)OC1CCCCC1	-2
CCc1ccc(N(CC(=O)NC2CCCCC2)S(=O)(=O)c2c(C)noc2C)cc1	-5
COc1ccc(N/C=C2\CCOC2=O)cc1	30
COc1cc(-c2nnc3sc(-c4cccnc4)nn23)cc(OC)c1OC	15
COC(=O)c1ccc(CSc2nc3c(c(=O)n2-c2ccc(Br)cc2)SCC3)o1	-5
COC(=O)CCP(=O)(O)Cc1ccccc1CP(=O)(O)CCC(=O)OC	0
CC(C)C(=O)N1CCN(c2nc(-c3ccccc3)c3c(c2C#N)CCCC3)CC1	33
SMILES	RORa inhibitor
CCN(CC)C(=O)c1sc2nc(-c3ccc(OC)cc3)cn2c1C	-98
Cc1ccnc(NC(=O)CCCOc2cc(=O)n(C)c3ccccc23)c1	57*
COc1cc2[nH]c(=O)n(Cc3ccc(C(=O)NCC4CCCO4)cc3)c(=O)c2cc1OC (centres undefined)	6
C=CCNc1ncnc2c1cnn2-c1cccc(C)c1	-55
Cc1cc(NC(=O)c2ccc3c(c2)OCCO3)no1	59*
CN(C)CCOC(=O)C1(c2ccccc2)CCOCC1	3
COc1cc(OC)cc(-c2cc3nc(C)c(CCC(=O)O)c(C)n3n2)c1	77*
Cc1cc(/C=c2/sc3nc4ccccc4n3c2=O)c(C)n1-c1ccccn1	87*
Cc1ccc(Nc2cc(C)nn2-c2nc(C)cc(=O)[nH]2)cc1	88*
CCC(C)c1cc(S(=O)(=O)N2CCOCC2)ccc1OC (centres undefined)	11
COC(=O)/C(=C1/Oc2cc(C)oc(=O)c2S1)C(F)(F)F	95*
COc1cccc(C(=O)c2sc(NC(C)C)nc2N)c1	57*
COc1ccccc1N1CCN(c2cc(=O)n(-c3ccccc3Cl)c(=O)[nH]2)CC1	-12
COC(=O)c1cc(COc2ccc3oc(C)c(C(=O)OC)c3c2)c(C)o1	6
N#Cc1c(NC(=O)CSc2nc(N)cc(=O)[nH]2)sc2c1CCCCCC2	52*
CCCc1nnc(NC(=O)CNc2ccc(F)cc2)s1	5
CCC(C)(C(=O)NC1CCCCC1)N(C(=O)c1cnccn1)c1c(C)n(C)n(-c2ccccc2)c1=O (centres undefined)	1
Cc1ccc(S(=O)(=O)N2CCC(C(=O)N3CCC(C(=O)NCc4cccnc4)CC3)CC2)cc1	10
CCCN1C(=O)c2ccc(C(=O)Nc3cc(C)on3)cc2C1=O	9
O=C(c1ccco1)N1CCN(c2ccc(Cl)cc2)CC1	-98
COC(=O)CCC(=O)N1CCc2cc(S(=O)(=O)N3CCc4ccccc43)ccc21	19
COc1ccc(C(=O)CN2CCN(c3ccc(F)cc3)CC2)cc1OC	14
O=C(Nc1nc2cc3c(cc2s1)OCO3)C1=COCCO1	68*
COc1ccccc1N1CCN(CC(=O)Nc2ccc(C)c(F)c2)CC1	-2
CC(C)(C)c1ccc(-c2noc(CCC(N)=O)n2)cc1	88*
SMILES	RORa inhibitor
c1ccc(-c2cnnc(N3CCCCC3)n2)cc1	-58
C=CCNC(=O)c1cc(-c2ccc(Br)cc2)on1	-61
c1ccc(-c2onc3cc4c(cc23)OCCO4)cc1	-74
COc1ccc(C(=O)Nn2c(SCC(=O)NCC3CCCO3)nc3ccccc3c2=O)cc1 (centres undefined)	67*
O=c1cc(N2CCN(c3cccc(Cl)c3)CC2)[nH]c(=O)n1C1CCCCC1	65*
COC(=O)C1CCCN1C(=O)c1cccs1 (centres undefined)	15
COc1ccc(-c2nc(C#N)c(NCC3CCCO3)o2)cc1OC (centres undefined)	-53
Cc1cnc(-c2nnc(N(C)C(=O)c3cnccn3)s2)cn1	-18
CC(=O)N1CCc2cc(C(=O)CN3CCN(C(=O)c4ccco4)CC3)ccc21	-17
CCCCC(=O)NCCNc1nc2c(c(=O)n(C)c(=O)n2C)n1Cc1ccc(F)cc1	10
CC(=O)Cc1nsc(Nc2ccc3c(c2)OCCO3)n1	-122
COCCN(CC(=O)Nc1ccc(F)cc1)S(=O)(=O)c1ccc(S(=O)(=O)N2CCCC2)cc1	-12
Nc1nc(-c2ccccc2)cc(-c2ccccc2O)n1	-49
Cc1ccc(-c2cn3nc(C)c(C)nc3n2)cc1	74*
COc1ccc(Cc2nc(-c3cccs3)no2)cc1OC	-10
CCc1ccc(-c2nc(CSCC(=O)N3CCN(c4ccccn4)CC3)c(C)o2)cc1	48
COCCNC(=O)CSCc1nc(-c2ccc(SC)cc2)oc1C	89*
COc1cccc(C2C(C(=O)c3ccco3)=C(O)C(=O)N2CCCN2CCOCC2)c1OC (centres undefined)	5
Brc1ccc(-c2cn3cccnc3n2)cc1	-53
Cc1oc2cc3c(C(=O)OCCN(C)C)c(C)oc3cc2c1C(=O)OCCN(C)C	82*
Cc1nc2ncnn2c(C)c1CCC(=O)Nc1ccc(S(=O)(=O)N2CCCCCC2)cc1	-10
CC(C)[C@H](NC(=O)[C@@H]1CSCN1C(=O)OC(C)(C)C)C(=O)NCC1CCC(C(=O)O)CC1 (some centres undefined)	1
CCC1CCCCN1CCCNC(=O)COc1cc(=O)n(C)c2ccccc12 (centres undefined)	-4
COc1ccc(Cn2c(C3CC3)nc3ccc(NC(=O)c4ccco4)cc3c2=O)cc1	-44
CCOC(=O)C1CCCN(C(=O)C2CCN(S(=O)(=O)c3cnc[nH]3)CC2)C1 (centres undefined)	10
SMILES	RORa inhibitor
CCc1c(C)nc2ncnn2c1NCCc1ccc(OC)cc1	75*
CCCCC(=O)Nc1ccc(NC(=O)c2cccnc2)cn1	-6
CCOC(=O)Cc1csc(SCc2nc3ccccc3c(=O)[nH]2)n1	-18
CCOc1ccccc1N(CC(=O)NC1CCCC1)C(=O)CCC(=O)Nc1cc(C)on1	13
CCCc1cc(=O)[nH]c(SCC(=O)Nc2cc3c(cc2C(C)=O)OCO3)n1	1
O=C(CSc1nnnn1-c1ccccc1)NC(=O)Nc1ccc2c(c1)OCCO2	-52
Cc1cccc(-c2noc(Cc3ccccc3)n2)c1	-24
CCCNc1nc2c(c(=O)n(C)c(=O)n2C)n1CCc1ccccc1	17
Cc1ccc2c(CSc3nnc(C4CC4)n3N)cc(=O)oc2c1C	3
COc1cc(-c2nnc(SCC(=O)N(Cc3ccccc3)C(C)(C)C)o2)cc(OC)c1OC	-14
O=C(/C=C\Nc1ccc2c(c1)OCO2)c1ccccn1	85*
